Converted amounts (≈) assume the structure as drawn.
Experiments:
Assay type in all cases: functional
Bacillus subtilis [1] = test: Antimicrobial activity against Bacillus subtilis ATCC 6633 after 24 hrs
In short: (§1)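 MIC by twofold serial dilution in Mueller-Hinton broth (MHB); MHB also used to dilute the bacterial suspension. Wells held 10^3 cfu/ml bacteria after inoculation. Controls: 80% DMSO, 20% EtOH, methanol, DMSO, PBS, organism alone and medium alone. Triplicate in each run. MIC taken as the lowest concentration completely inhibiting macroscopic growth.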

Staphylococcus aureus [2] = test: Antimicrobial activity against multidrug-resistant Staphylococcus aureus after 24 hrs
In short: (§2)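 Twofold serial broth dilution in Mueller-Hinton broth. MHB was used both to dilute the bacterial suspension and for the twofold compound dilutions, giving 10^3 cfu/ml bacteria per well after inoculation. Solvent, medium and organism-only wells served as controls. Each organism was run in triplicate.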

Escherichia coli [3] = test: Antimicrobial activity against multidrug-resistant Escherichia coli after 24 hrs; in short: as §2
Bacillus subtilis [4] = test: Antimicrobial activity against ceftriazone-resistant Bacillus subtilis after 24 hrs; in short: as §2
Escherichia coli [5] = test: Antimicrobial activity against Escherichia coli ATCC 25922 after 24 hrs; in short: as §1
Staphylococcus aureus [6] = test: Antimicrobial activity against Staphylococcus aureus ATCC 25923 after 24 hrs; in short: as §2
Klebsiella pneumoniae [7] = test: Antimicrobial activity against Klebsiella pneumoniae RSHM 574 after 24 hrs; in short: as §1
Klebsiella pneumoniae [8] = test: Antimicrobial activity against multidrug-resistant Klebsiella pneumoniae after 24 hrs; in short: as §2
Pseudomonas aeruginosa = test: Antimicrobial activity against Pseudomonas aeruginosa ATCC […] after 24 hrs; in short: as §1
Candida albicans [9] = test: Antimicrobial activity against multidrug-resistant Candida albicans isolates after 24 to 48 hrs
In short: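 Yeast broth microdilution following CLSI M27-A, with Sabouraud dextrose medium noted for antifungal assays. Fresh cultures at McFarland 0.5 (10^6 cfu/ml) were diluted to 10^4 cfu/ml and inoculated into twofold compound dilutions. Trays were incubated at 35 °C in a humid chamber and read at 48 h, in triplicate. MIC was the lowest concentration giving complete macroscopic growth inhibition.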

Candida albicans [10] = test: Antimicrobial activity against Candida albicans ATCC 10231 after 24 to 48 hrs
In short: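 Twofold serial dilution following CLSI M27-A. Yeast suspension made at 10^4 cfu/ml by diluting a fresh culture at McFarland 0.5 (10^6 cfu/ml). Inoculated into the diluted compound, incubated at 35 °C in a humid chamber, read after 48 h. Triplicate in each run. MIC is the lowest concentration completely inhibiting macroscopic growth.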

[11] = Bacillus subtilis, ATCC 6633, 24 h

Compound | log(1/C) (Bacillus subtilis [1]) | MIC (Bacillus subtilis [1]; [11]) [µg/mL] | other results
Cc1ccc2oc(-c3ccccc3)nc2c1 | 4.224 | 12.5 (≈ 59.7 µM) | –
Cc1ccc2oc(-c3ccccc3F)nc2c1 | 3.959 | 25 (≈ 110 µM) | –
Cc1ccc2nc(-c3ccc(Br)cc3)oc2c1 | 4.363 | 12.5 (≈ 43.4 µM) | –
COc1ccc(-c2nc3ccc(C)cc3o2)c(OC)c1 | 4.032 | – | –
Cc1ccc2nc(-c3ccccc3Cl)oc2c1 | 3.989 | – | –
Cc1ccc2oc(-c3ccccc3[N+](=O)[O-])nc2c1 | 4.007 | 25 (≈ 98.3 µM) | –
Cc1ccc2oc(-c3ccc(Cl)cc3)nc2c1 | 4.29 | 12.5 (≈ 51.3 µM) | –
Cc1ccc2nc(-c3ccccc3F)oc2c1 | 3.959 | 25 (≈ 110 µM) | –
CO[C@H]1/C=C/O[C@@]2(C)Oc3c(C)c(O)c4c(O)c(c(/C=N/N5CCN(C)CC5)c(O)c4c3C2=O)NC(=O)/C(C)=C\C=C\[C@H](C)[C@H](O)[C@@H](C)[C@@H](O)[C@@H](C)[C@H](OC(C)=O)[C@@H]1C [RIFAMPIN] | – | – | MIC (Staphylococcus aureus [2]): 8 µg/mL (≈ 9.72 µM); MIC (Escherichia coli [3]): 64 µg/mL (≈ 77.8 µM); MIC (Bacillus subtilis [4]): 256 µg/mL (≈ 311 µM); MIC (Escherichia coli [5]; ATCC 25922, 24 h): 8 µg/mL (≈ 9.72 µM); MIC (Staphylococcus aureus [6]; ATCC 25923, 24 h): 0.5 µg/mL (≈ 0.608 µM); MIC (Klebsiella pneumoniae [7]; RSHM 574, 24 h): 16 µg/mL (≈ 19.4 µM); MIC (Klebsiella pneumoniae [8]): 256 µg/mL (≈ 311 µM); MIC (Pseudomonas aeruginosa): 32 µg/mL (≈ 38.9 µM)
COc1ccc(-c2nc3cc(C)ccc3o2)c(OC)c1 | 4.032 | – | –
Cc1ccc(-c2nc3ccc(C)cc3o2)c(C)c1 | 3.676 | 50 (≈ 211 µM) | –
GENTAMICIN SULFATE | – | – | MIC (Bacillus subtilis [1]): 1 µg/mL; MIC (Staphylococcus aureus [2]): 1020 µg/mL; MIC (Escherichia coli [3]): 1 µg/mL; MIC (Bacillus subtilis [4]): 512 µg/mL; MIC (Escherichia coli [5]): 0.5 µg/mL; MIC (Staphylococcus aureus [6]): 0.06 µg/mL; MIC (Klebsiella pneumoniae [7]): 8 µg/mL; MIC (Klebsiella pneumoniae [8]): 64 µg/mL; MIC (Pseudomonas aeruginosa): 2 µg/mL
COc1ccccc1-c1nc2ccc(C)cc2o1 | 3.981 | 25 (≈ 104 µM) | –
Cc1ccc2oc(-c3ccccc3Cl)nc2c1 | 3.989 | 25 (≈ 103 µM) | –
OC(Cn1cncn1)(Cn1cncn1)c1ccc(F)cc1F [FLUCONAZOLE] | – | – | MIC (Candida albicans [9]): 64 µg/mL (≈ 209 µM); MIC (Candida albicans [10]): 1 µg/mL (≈ 3.27 µM)
COc1ccccc1-c1nc2cc(C)ccc2o1 | 3.981 | 25 (≈ 104 µM) | –
Cc1ccc2oc(-c3ccc([N+](=O)[O-])cc3)nc2c1 | 4.609 | 6.25 (≈ 24.6 µM) | –
Cc1ccc2oc(-c3ccc(Cl)cc3Cl)nc2c1 | 4.046 | 25 (≈ 89.9 µM) | –

From ChEMBL document CHEMBL1138547, “Synthesis, biological evaluation and 2D-QSAR analysis of benzoxazoles as antimicrobial agents” (2009)
